Experimental data: ChEMBL document CHEMBL1140999, “Succinyl hydroxamates as potent and selective non-peptidic inhibitors of procollagen C-proteinase: design, synthesis, and evaluation as topically applied, dermal anti-scarring agents” (Bioorg Med Chem Lett, 2008)
≈ marks a conversion by molar mass, not a printed value. One block for each molecule: values may come before it.

Assays:
[1] = target: T1, Bone morphogenetic protein 1 (Homo sapiens, UniProt P13497); assay: Inhibition of human procollagen C-proteinase expressed in CHO cells by fluorescence assay; assay type: cell-based
T1 sequence (P13497 whole entry): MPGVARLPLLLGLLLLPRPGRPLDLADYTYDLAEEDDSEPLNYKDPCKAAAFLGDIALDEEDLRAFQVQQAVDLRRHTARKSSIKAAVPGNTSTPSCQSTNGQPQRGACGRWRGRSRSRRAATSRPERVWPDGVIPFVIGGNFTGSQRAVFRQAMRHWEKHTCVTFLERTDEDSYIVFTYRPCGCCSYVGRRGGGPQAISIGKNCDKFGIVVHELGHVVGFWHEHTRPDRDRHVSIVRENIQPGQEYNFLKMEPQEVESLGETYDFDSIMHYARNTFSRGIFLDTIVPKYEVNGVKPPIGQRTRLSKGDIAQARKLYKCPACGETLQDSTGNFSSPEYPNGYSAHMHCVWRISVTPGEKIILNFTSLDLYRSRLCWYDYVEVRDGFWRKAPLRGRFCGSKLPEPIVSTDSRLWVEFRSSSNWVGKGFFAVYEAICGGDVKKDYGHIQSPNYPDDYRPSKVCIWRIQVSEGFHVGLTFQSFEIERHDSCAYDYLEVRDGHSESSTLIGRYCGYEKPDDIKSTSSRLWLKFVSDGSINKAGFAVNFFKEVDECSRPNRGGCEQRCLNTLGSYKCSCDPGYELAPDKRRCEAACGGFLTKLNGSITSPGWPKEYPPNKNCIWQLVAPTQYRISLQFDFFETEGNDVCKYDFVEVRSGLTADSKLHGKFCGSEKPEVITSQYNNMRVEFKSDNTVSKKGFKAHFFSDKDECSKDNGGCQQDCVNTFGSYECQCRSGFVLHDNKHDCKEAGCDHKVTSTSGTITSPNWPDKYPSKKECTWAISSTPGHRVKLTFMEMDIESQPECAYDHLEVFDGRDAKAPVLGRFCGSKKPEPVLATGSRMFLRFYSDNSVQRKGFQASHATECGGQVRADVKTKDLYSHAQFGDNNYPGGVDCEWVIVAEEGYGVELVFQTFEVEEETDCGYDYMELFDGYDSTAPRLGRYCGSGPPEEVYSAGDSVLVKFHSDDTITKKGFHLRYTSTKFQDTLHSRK

[2] = Lipophilicity, log D at pH 7.4; assay type: physicochemical; details: buffer
[3] = Dissociation constant, pKa of the compound; assay type: physicochemical
[4] = Aqueous solubility in phosphate-buffered saline at pH 7.4 by HPLC; assay type: physicochemical
[5] = target: T1, Bone morphogenetic protein 1; assay: Inhibition of human procollagen C-proteinase assessed as [3H]procollagen turnover by scintillation counting
Fibroblast [6] = assay: Reduction in collagen deposition in human fibroblasts at 10 uM after 8 days by HPLC; assay type: functional; set-up: scale not given: the % may be the effect or the level left
Fibroblast [7] = assay: Reduction in collagen deposition in human fibroblasts after 8 days by HPLC; assay type: functional, cell-based
Zone of skin [8] = assay: Effect on transepidermal penetration in human cadaver skin assessed as TED flux after 24 hrs by LC-MS/MS analysis using [14C]mannitol as receptor fluid; assay type: functional
How it was run: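 Human cadaver stratum corneum was mounted in a Franz diffusion cell and exposed for 24 h to a solution in 50% aqueous propylene glycol (pH 6.8). Compound reaching the receptor chamber was measured and a flux rate was calculated. Reported as mean ± SEM, n = 6–10.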

[9] = Saturated solubility in propylene glycol-citrate buffer-ethanol; assay type: physicochemical
Zone of skin [10] = assay: Effect on transepidermal penetration in human cadaver skin assessed as TED flux after 24 hrs by LC-MS/MS analysis using [14C]mannitol as receptor fluid in presence of propylene glycol-citrate buffer-ethanol; assay type: functional
How it was run: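 Human cadaver stratum corneum was mounted in a Franz diffusion cell and exposed for 24 h to a solution in propylene glycol–citrate buffer–ethanol (20:30:50). Receptor-chamber concentration was used to calculate TED flux.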

[11] = target: 3',5'-cyclic-AMP phosphodiesterase 4A (Homo sapiens, UniProt P27815); assay: Inhibition of PDE4A
[12] = target: 3',5'-cyclic-AMP phosphodiesterase 4B (Homo sapiens, UniProt Q07343); assay: Inhibition of PDE4B
[13] = target: 3',5'-cyclic-AMP phosphodiesterase 4C (Homo sapiens, UniProt Q08493); assay: Inhibition of PDE4C
[14] = target: 3',5'-cyclic-AMP phosphodiesterase 4D (Homo sapiens, UniProt Q08499); assay: Inhibition of PDE4D
[15] = Metabolic stability in human liver microsomes assessed as half life; assay type: ADME, Microsome
[16] = Metabolic stability in dog liver microsomes assessed as half life; assay type: ADME, Canis lupus familiaris, Microsome
[17] = Metabolic stability in rat liver microsomes assessed as half life; assay type: ADME, Microsome
[18] = Elimination half life in rat at 2 mg/kg, iv administered as single dose; assay type: ADME, organism-based; set-up: dose 2 mg/kg, route intravenous; details: in vivo, read-out: beta t1/2 (converted)
How it was run: (§1)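 Male rats (n = 2) received a single intravenous dose of 2 mg/kg. Plasma sampling gave half-life, clearance and volume of distribution. Concentrations were also followed after dosing against the assay's limit of quantification.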

[19] = Plasma clearance in rat at 2 mg/kg, iv administered as single dose; assay type: ADME, organism-based; set-up: dose 2 mg/kg, route intravenous; how it was run: as §1
[20] = Volume of distribution in rat at 2 mg/kg, iv administered as single dose; assay type: ADME, organism-based; set-up: dose 2 mg/kg, route intravenous; details: in vivo; how it was run: as §1
[21] = Elimination half life in dog at 0.5 mg/kg, iv administered as single dose; assay type: ADME, organism-based, Canis lupus familiaris; set-up: dose 0.5 mg/kg, route intravenous; details: in vivo, read-out: beta t1/2 (converted)
How it was run: (§2)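 Male dogs (n = 2) received a single intravenous dose of 0.5 mg/kg or a single oral dose of 2 mg/kg. Plasma concentrations were used to derive half-life, clearance, volume of distribution, Cmax, Tmax and oral bioavailability.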

[22] = Plasma clearance in dog at 0.5 mg/kg, iv administered as single dose; assay type: ADME, organism-based, Canis lupus familiaris; set-up: dose 0.5 mg/kg, route intravenous; how it was run: as §2
[23] = Volume of distribution in dog at 0.5 mg/kg, iv administered as single dose; assay type: ADME, organism-based, Canis lupus familiaris; set-up: dose 0.5 mg/kg, route intravenous; details: in vivo; how it was run: as §2
[24] = Cmax in dog at 2 mg/kg, po administered as single dose; assay type: ADME, organism-based, Canis lupus familiaris; set-up: dose 2 mg/kg, route oral; details: in vivo; how it was run: as §2
[25] = Tmax in dog at 2 mg/kg, po administered as single dose; assay type: ADME, organism-based, Canis lupus familiaris; set-up: dose 2 mg/kg, route oral; details: in vivo; how it was run: as §2
[26] = Oral bioavailability in dog at 2 mg/kg administered as single dose; assay type: ADME, organism-based, Canis lupus familiaris; details: in vivo; how it was run: as §2
[27] = Plasma concentration in rat at 2 mg/kg, iv administered as single dose after 2 hrs; assay type: ADME, organism-based; set-up: dose 2 mg/kg, route intravenous; how it was run: as §1
[28] = Drug level in pig skin assessed as steady state concentration at 0.9 mg/ml in 50% aqueous propylene glycol administered tropically after 24 hrs; assay type: ADME, tissue-based, Sus scrofa, Zone of skin; details: topical or ocular, read-out: Drug uptake
How it was run: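 Applied topically to intact pig skin as a 0.9 mg/ml solution in 50% aqueous propylene glycol. Tissue level was measured in the upper dermis as the steady-state concentration at 24 h.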

Stromelysin-1 = Stromelysin-1 (Homo sapiens, UniProt P08254); assay: Inhibition of human MMP3 by fluorescence assay
Chain of Stromelysin-1 (P08254 whole entry): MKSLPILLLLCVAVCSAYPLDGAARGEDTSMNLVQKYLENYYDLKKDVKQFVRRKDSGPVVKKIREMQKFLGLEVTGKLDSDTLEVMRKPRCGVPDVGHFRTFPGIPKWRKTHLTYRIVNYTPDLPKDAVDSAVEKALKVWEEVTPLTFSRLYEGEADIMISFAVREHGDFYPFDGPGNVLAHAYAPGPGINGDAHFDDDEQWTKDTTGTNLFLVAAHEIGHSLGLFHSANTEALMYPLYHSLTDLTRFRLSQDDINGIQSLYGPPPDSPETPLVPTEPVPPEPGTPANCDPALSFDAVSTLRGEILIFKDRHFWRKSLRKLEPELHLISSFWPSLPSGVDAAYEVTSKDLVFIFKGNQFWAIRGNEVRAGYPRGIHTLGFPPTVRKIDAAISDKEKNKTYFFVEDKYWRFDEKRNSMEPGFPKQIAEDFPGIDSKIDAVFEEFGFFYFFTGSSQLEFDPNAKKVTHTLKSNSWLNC

Chain of 3',5'-cyclic-AMP phosphodiesterase 4C (Q08493 whole entry): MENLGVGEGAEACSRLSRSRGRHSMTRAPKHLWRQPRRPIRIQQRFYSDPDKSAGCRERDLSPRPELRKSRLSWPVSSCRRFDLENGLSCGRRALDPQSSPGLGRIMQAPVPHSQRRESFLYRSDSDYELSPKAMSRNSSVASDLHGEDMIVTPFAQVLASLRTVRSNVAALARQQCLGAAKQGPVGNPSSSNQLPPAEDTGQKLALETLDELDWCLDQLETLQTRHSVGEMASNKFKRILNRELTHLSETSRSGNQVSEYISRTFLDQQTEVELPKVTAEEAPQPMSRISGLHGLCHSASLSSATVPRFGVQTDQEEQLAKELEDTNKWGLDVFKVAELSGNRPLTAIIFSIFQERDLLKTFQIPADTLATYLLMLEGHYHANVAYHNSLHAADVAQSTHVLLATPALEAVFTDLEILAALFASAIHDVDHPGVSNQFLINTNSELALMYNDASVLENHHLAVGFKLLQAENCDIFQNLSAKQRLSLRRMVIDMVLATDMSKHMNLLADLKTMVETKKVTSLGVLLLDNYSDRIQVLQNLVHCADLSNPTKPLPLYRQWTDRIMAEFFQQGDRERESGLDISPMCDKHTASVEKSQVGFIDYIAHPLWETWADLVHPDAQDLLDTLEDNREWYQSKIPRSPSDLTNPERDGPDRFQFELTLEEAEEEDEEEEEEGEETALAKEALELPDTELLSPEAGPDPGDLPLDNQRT
Chain of 3',5'-cyclic-AMP phosphodiesterase 4D (Q08499 whole entry): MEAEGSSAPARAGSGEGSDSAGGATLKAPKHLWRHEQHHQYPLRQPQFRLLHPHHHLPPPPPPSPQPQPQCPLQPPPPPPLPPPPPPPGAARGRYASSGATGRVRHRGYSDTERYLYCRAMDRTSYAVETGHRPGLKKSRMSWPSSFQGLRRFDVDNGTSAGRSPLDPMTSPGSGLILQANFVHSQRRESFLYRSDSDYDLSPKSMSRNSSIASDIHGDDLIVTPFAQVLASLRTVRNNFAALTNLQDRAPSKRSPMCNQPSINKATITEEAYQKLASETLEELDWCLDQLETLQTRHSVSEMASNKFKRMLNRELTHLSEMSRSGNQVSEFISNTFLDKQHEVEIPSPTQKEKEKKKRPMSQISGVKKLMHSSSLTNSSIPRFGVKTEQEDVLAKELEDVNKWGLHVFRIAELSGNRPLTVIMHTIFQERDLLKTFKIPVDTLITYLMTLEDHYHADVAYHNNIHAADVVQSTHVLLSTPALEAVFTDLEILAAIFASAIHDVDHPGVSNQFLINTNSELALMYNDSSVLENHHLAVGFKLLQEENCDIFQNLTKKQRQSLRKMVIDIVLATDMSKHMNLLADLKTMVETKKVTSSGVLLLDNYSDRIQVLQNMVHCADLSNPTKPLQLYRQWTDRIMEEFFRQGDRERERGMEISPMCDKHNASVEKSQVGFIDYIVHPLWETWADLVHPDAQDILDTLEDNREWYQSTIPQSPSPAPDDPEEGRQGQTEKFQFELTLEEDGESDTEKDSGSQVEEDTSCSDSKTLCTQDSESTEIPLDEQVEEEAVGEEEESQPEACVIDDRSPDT
Chain of 3',5'-cyclic-AMP phosphodiesterase 4B (Q07343 whole entry): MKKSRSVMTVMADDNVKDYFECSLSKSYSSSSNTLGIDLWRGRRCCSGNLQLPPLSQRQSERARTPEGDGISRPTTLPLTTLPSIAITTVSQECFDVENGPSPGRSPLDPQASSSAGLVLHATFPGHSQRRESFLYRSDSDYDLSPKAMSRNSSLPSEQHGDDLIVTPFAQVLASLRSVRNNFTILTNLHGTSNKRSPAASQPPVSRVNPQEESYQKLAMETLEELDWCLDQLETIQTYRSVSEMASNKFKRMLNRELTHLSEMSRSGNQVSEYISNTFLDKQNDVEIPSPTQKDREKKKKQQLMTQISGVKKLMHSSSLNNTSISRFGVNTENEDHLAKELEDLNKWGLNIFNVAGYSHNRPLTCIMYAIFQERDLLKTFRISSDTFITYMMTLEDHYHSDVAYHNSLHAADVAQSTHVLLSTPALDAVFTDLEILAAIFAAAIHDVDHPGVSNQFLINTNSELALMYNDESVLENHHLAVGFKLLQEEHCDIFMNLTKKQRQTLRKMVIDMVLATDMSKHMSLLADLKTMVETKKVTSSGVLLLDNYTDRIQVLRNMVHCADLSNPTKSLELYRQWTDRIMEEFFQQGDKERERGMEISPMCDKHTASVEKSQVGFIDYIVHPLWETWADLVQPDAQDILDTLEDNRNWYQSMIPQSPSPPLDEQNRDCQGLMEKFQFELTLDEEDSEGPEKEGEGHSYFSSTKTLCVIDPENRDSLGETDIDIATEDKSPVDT
Chain of 3',5'-cyclic-AMP phosphodiesterase 4A (P27815 whole entry): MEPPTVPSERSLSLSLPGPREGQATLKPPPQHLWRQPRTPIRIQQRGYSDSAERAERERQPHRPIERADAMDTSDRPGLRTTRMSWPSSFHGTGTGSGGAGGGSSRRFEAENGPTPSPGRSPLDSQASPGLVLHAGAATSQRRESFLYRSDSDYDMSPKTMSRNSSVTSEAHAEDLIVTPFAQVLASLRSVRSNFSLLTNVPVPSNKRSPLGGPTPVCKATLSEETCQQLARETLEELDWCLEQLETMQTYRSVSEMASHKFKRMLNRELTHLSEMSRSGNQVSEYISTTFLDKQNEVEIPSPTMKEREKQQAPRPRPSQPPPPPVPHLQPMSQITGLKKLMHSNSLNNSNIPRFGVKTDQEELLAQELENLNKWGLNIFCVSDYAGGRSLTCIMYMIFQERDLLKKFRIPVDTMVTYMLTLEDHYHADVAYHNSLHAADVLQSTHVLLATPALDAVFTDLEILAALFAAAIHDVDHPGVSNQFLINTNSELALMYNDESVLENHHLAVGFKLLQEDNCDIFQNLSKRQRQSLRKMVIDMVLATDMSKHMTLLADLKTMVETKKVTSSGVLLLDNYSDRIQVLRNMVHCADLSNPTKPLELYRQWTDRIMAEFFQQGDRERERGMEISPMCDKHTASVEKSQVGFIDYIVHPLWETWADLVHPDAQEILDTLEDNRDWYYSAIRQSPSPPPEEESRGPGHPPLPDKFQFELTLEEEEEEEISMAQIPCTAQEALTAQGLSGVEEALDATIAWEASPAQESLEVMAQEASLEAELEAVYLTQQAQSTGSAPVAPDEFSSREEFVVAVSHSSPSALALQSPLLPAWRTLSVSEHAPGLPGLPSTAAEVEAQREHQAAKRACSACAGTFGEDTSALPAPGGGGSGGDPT

- IC50 [1]: 0.073 µM
SMILES: NC(=O)c1coc([C@H](CCCC2CCCCC2)CC(=O)NO)n1

- IC50 [1]: 0.033 µM
SMILES: O=C(C[C@@H](CCCC1CCCCC1)c1nc(C(=O)NCC2CC2)no1)NO

- IC50 [1]: 0.057 µM
SMILES: O=C(C[C@@H](CCCC1CCCCC1)c1nc(C(=O)NCc2ccccc2)no1)NO

- IC50 [1]: 0.054 µM
SMILES: CN1CCN(C(=O)c2noc([C@H](CCCC3CCCCC3)CC(=O)NO)n2)CC1

- IC50 [1]: 0.04 µM
SMILES: CN(Cc1ccccn1)C(=O)c1noc([C@H](CCCC2CCCCC2)CC(=O)NO)n1

- IC50 [1]: 0.017 µM
SMILES: Cc1oc([C@H](CCCC2CCCCC2)CC(=O)NO)nc1C(=O)N(C)C

- IC50 [1]: 0.032 µM
SMILES: CCCNC(=O)c1noc([C@H](CCCC2CCCCC2)CC(=O)NO)n1

- logD [2]: 2.6
- pKa [3]: 9
- solubility [4]: 0.035 mg/mL (≈ 108 µM)
- IC50 [5]: 0.026 µM
- solubility thermodynamic [9]: 13.8 mg/mL (≈ 42500 µM)
- IC50 [11]: 1.8 µM
- IC50 [12]: 1.5 µM
- IC50 [13]: 2.4 µM
- IC50 [14]: 0.9 µM
- half-life [15]: 19 min
- half-life [16]: 9 min
- half-life [17]: < 2 min
- half-life [18]: 48 min
- clearance [19]: 9.42 L/h/kg
- Vd [20]: 12 L/kg
- half-life [21]: 90 min
- clearance [22]: 2.1 L/h/kg
- Vd [23]: 4.6 L/kg
- Cmax [24]: 0.11 µg/mL
- Tmax [25]: 30 min
- bioavailability [26]: 13%
- concentration at 2 h [27]: < 0.1 µg/mL
- concentration at 24 h [28]: 10 µM
SMILES: NC(=O)c1noc([C@H](CCCC2CCCCC2)CC(=O)NO)n1
- Activity (Fibroblast [6]): 76%
- Activity (Fibroblast [7]): Dose-dependent effect
- IC50 (Fibroblast [7]; 192 h): 2.1 µM
- TED (Zone of skin [8]): 0.3 microg/cm2/h
- TED (Zone of skin [10]): 1.59 microg/cm2/h

- IC50 [1]: 0.045 µM
SMILES: CN(C)C(=O)c1coc([C@H](CCCC2CCCCC2)CC(=O)NO)n1

- IC50 [1]: 0.028 µM
SMILES: CNC(=O)c1noc([C@H](CCCC2CCCCC2)CC(=O)NO)n1

- IC50 [1]: 0.01 µM
- logD [2]: 3.6
- solubility [4]: 0.9 mg/mL (≈ 2550 µM)
- IC50 [5]: 0.0093 µM
- IC50 (Stromelysin-1): 28 µM
SMILES: CN(C)C(=O)c1noc([C@H](CCCC2CCCCC2)CC(=O)NO)n1
- Activity (Fibroblast [6]): 67%
- TED (Zone of skin [8]): 2.6 microg/cm2/h

- IC50 [1]: 0.037 µM
SMILES: O=C(C[C@@H](CCCC1CCCCC1)c1nc(C(=O)NCc2ccccn2)no1)NO

- IC50 [1]: 0.021 µM
SMILES: CC(C)NC(=O)c1noc([C@H](CCCC2CCCCC2)CC(=O)NO)n1

- IC50 [1]: 0.065 µM
SMILES: CN(Cc1ccccc1)C(=O)c1noc([C@H](CCCC2CCCCC2)CC(=O)NO)n1

- IC50 [1]: > 2 µM
SMILES: NC(=O)c1noc([C@@H](CCCC2CCCCC2)CC(=O)NO)n1

- IC50 [1]: 0.025 µM
SMILES: O=C(C[C@@H](CCCC1CCCCC1)c1nc(C(=O)N2CCOCC2)no1)NO

- IC50 [1]: 0.043 µM
SMILES: O=C(C[C@@H](CCCC1CCCCC1)c1nc(C(=O)N2CCCC2)no1)NO

- IC50 [1]: 0.021 µM
SMILES: O=C(O)CNC(=O)c1noc([C@H](CCCC2CCCCC2)CC(=O)NO)n1

- IC50 [1]: 0.026 µM
SMILES: O=C(C[C@@H](CCCC1CCCCC1)c1nc(C(=O)N2CCCCC2)no1)NO

- IC50 [1]: 0.017 µM
SMILES: Cc1oc([C@H](CCCC2CCCCC2)CC(=O)NO)nc1C(N)=O
